ChEMBL document CHEMBL4699574, “Discovery of Ketone-Based Covalent Inhibitors of Coronavirus 3CL Proteases for the Potential Therapeutic Treatment of COVID-19” (J Med Chem, 2020)
In brackets after ≈: the same amount, converted by molar mass. Activity calls are given as the source filed them. No cut-off for these calls is given here.

Assays:
Cathepsin D [1] = biological target: T1, Cathepsin D (Homo sapiens, UniProt P07339); assay: Inhibition of human cathepsin D
[2] = Volume of distribution at steady state in rat at 2 mg/kg, iv; format: ADME, organism-based; details: in vivo
rhinovirus B14 = assay: Antiviral activity against Human rhinovirus 14 infected in human H1-HeLa cells assessed as reduction in virus-induced cytopathogenicity incubated for 2 to 5 days by XTT dye based analysis; format: functional, organism-based; details: Rhinovirus B
[3] = Inhibition of human chymotrypsin
[4] = Inhibition of HCV protease; design: species or system Hepacivirus hominis
[5] = biological target: Human immunodeficiency virus type 1 protease (Human immunodeficiency virus 1) (UniProt Q72874); assay: Inhibition of HIV1 protease at 10 uM relative to control
[6] = Aqueous solubility of compound in 2.5% w/v HPCD formulation; format: physicochemical; details: 2.5% w/v HPCD in water
Human coronavirus 229E [7] = assay: Antiviral activity against Human coronavirus 229E infected in human MRC5 cells assessed as reduction in virus-induced cytopathogenicity incubated for 4 days in presence of p-glycoprotein inhibitor CP100356 by XTT dye based assay; format: functional, organism-based; details: time 4.0 day
Method in brief: (§1)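 P-glycoprotein transport inhibitor CP-100356 co-dosed at a fixed 0.5 µM throughout a full dose-response of the test inhibitor in the antiviral cytopathic assay.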

Cathepsin B [8] = biological target: T2, Cathepsin B (Homo sapiens, UniProt P07858); assay: Inhibition of human cathepsin B at 10 uM relative to control
[9] = biological target: leukocyte (neutrophil) elastase (Homo sapiens, UniProt P08246); assay: Inhibition of human leukocyte elastase at 10 uM relative to control
leukocyte (neutrophil) elastase, sequence (P08246 whole entry): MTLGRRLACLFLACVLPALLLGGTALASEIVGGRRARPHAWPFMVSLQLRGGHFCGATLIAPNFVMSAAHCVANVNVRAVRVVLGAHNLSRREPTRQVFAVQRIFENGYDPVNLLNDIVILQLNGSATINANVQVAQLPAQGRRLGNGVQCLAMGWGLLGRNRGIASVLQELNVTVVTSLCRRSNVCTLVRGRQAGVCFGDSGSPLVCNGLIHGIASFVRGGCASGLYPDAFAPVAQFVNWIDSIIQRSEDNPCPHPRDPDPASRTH

rhinovirus A16 = assay: Antiviral activity against Human rhinovirus 16 infected in human H1-HeLa cells assessed as reduction in virus-induced cytopathogenicity incubated for 2 to 5 days by XTT dye based analysis; format: functional, organism-based; details: Rhinovirus A
[10] = Cytotoxicity against human MRC5 cells assessed as reduction in cell viability incubated for 4 days by XTT dye based assay; details: time 4 day
[11] = Metabolic stability in human liver microsomes assessed as half life; format: ADME, Microsome
Caspase-2 [12] = biological target: T3, Caspase-2 (Homo sapiens, UniProt P42575); assay: Inhibition of human Caspase 2 at 10 uM relative to control
T3 sequence (P42575 170-325 limits assumed): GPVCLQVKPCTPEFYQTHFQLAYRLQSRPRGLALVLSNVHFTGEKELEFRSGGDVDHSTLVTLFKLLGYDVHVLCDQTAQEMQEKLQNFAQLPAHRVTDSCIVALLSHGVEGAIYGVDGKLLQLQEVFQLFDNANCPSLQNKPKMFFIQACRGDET
T3 sequence (P42575 334-452 limits assumed): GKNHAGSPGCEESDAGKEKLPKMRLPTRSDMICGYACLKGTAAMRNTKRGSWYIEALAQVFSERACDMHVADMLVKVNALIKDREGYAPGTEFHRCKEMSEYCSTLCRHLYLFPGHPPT

[13] = tested on: Human immunodeficiency virus 1; assay: Antiviral activity against HIV-1-RF infected in human H9 cells assessed as reduction in virus-induced cytopathogenicity incubated for 7 days by XTT dye based analysis; format: functional, organism-based; details: Human immunodeficiency virus 1, RF, H9, 168 h
[14] = Clearance in dog at 2 mg/kg, iv; details: in vivo
thrombin = thrombin (Homo sapiens, UniProt P00734); assay: Inhibition of human thrombin at 10 uM relative to control
[15] = Volume of distribution at steady state in monkey at 4 mg/kg, iv; format: ADME, organism-based, Macaca mulatta; details: rhesus monkey, in vivo
Neutrophil elastase = Neutrophil elastase (Homo sapiens, UniProt P08246); assay: Inhibition of human leukocyte elastase
Neutrophil elastase, sequence (P08246 whole entry): as the sequence (P08246 whole entry) above

[16] = Aqueous solubility of compound in 2.5% w/v SBECD, pH 7.4 5 mM phosphate buffer, made isotonic with 4.25% dextrose formulation; format: physicochemical; details: 2.5% w/v SBECD in phosphate buffer, dose 4.6 mg/ml
Cathepsin B [17] = biological target: T2, Cathepsin B; assay: Inhibition of human cathepsin B
chymotrypsin = assay: Inhibition of human chymotrypsin at 10 uM relative to control
Prothrombin = Prothrombin (Homo sapiens, UniProt P00734); assay: Inhibition of human thrombin
Caspase-2 [18] = biological target: T3, Caspase-2; assay: Inhibition of human Caspase 2
[19] = Inhibition of Human coronavirus 229E protease
[20] = Half-life in rat at 2 mg/kg, iv; format: ADME, organism-based; details: in vivo
[21] = AUC in dog at 2 mg/kg, iv; format: ADME, organism-based, Canis lupus familiaris; design: dose 2 mg/kg; details: in vivo
[22] = Cytotoxicity against human H1-HeLa cells assessed as reduction in cell viability measured after 2 to 5 days by XTT assay; format: cell-based; details: time 2-5 day
[23] = Half life in dog at 2 mg/kg, iv; format: ADME, organism-based, Canis lupus familiaris; details: in vivo
pepsin = assay: Inhibition of human pepsin at 10 uM relative to control
[24] = Volume of distribution at steady state in dog at 2 mg/kg, iv; format: ADME, organism-based, Canis lupus familiaris; details: in vivo, read-out: Vdss
Hepatitis C virus = assay: Antiviral activity against Hepatitis C virus replicon infected in human Huh-7 cells assessed as reduction in viral RNA synthesis measured after 24 to 72 hrs by Trizol reagent based RT-PCR analysis; format: functional, organism-based, Hepacivirus hominis
[25] = Reversible inhibition of SARS coronavirus Urbani 3CL protease(9985 to 10902) using TAMRA-SITSAVLQSGFRKMK(DABCYL)-OH as substrate measured for 10 mins by FRET assay
Method in brief: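 SARS CoV-1 3CLpro FRET assay; each value calculated from at least eight data points, with at least two independent determinations.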

Human betaherpesvirus 5 = assay: Antiviral activity against Human cytomegalovirus AD169 infected in human MRC5 cells assessed as reduction in viral replication measured after 5 days by ELISA; format: functional, cell-based; details: Human betaherpesvirus 5, AD169, MRC5, 120 h
[26] = Inhibition of SARS-CoV-2 3CL protease using DABCYLKTSAVLQ-SGFRKME-EDANS as peptide substrate in presence of PF-00835231 inhibitor incubated for 60 mins by FRET assay; design: species or system Severe acute respiratory syndrome coronavirus 2
[27] = Inhibition of human pepsin
[28] = Half-life in monkey at 4 mg/kg, iv; format: ADME, organism-based, Macaca mulatta; details: rhesus monkey, in vivo
[29] = biological target: Human immunodeficiency virus type 1 protease (Human immunodeficiency virus 1, UniProt Q72874); assay: Inhibition of HIV1 protease
[30] = Cytotoxicity against human MRC5 cells assessed as reduction in cell viability after 1 to 5 days by XTT dye based assay; details: time 1-5 day
[31] = Cytotoxicity against African green monkey Vero 76 cells measured after 66 hrs by neutral red method or cell titer glo-based luminescence assay; details: chlorocebus sabaeus
SARS-CoV = assay: Antiviral activity against SARS COV-1 infected in monkey Vero 76 cells assessed as reduction in virus-induced cytopathic effect measured after 66 hrs in presence of p-glycoprotein inhibitor CP100356 by neutral red method or cell titer glo-based luminescence assay; format: functional, organism-based; details: Severe acute respiratory syndrome-related coronavirus, Vero 76, 66 h; method in brief: as §1
Human coronavirus 229E [32] = assay: microbe, parasite or virus in culture; details: MRC5, 96 h
[33] = AUC in monkey at 4 mg/kg, iv; format: ADME, organism-based, Macaca mulatta; design: dose 4 mg/kg; details: rhesus monkey, in vivo
Hepacivirus hominis = assay: Inhibition of HCV protease at 10 uM relative to control
[34] = Aqueous solubility of compound in 2.5% w/v SBECD, pH 7.4 5 mM citrate buffer, made isotonic with 4.25% dextrose formulation; format: physicochemical; details: 2.5% w/v SBECD in citrate buffer
[35] = Permeability of compound in human Caco-2 cells; format: ADME, cell-based
[36] = Inhibition of HRV protease; design: species or system Human rhinovirus sp.
Cathepsin D [37] = biological target: T1, Cathepsin D; assay: Inhibition of human cathepsin D at 10 uM relative to control
[38] = Cytotoxicity against human H9 cells assessed as reduction in cell viability incubated for 7 days by XTT dye based analysis; details: time 7 day
[39] = AUC in rat at 2 mg/kg, iv; format: ADME, organism-based; design: dose 2 mg/kg; details: in vivo
[40] = Cytotoxicity against human HuH-7 cells assessed as reduction in cell viability; format: cell-based

T1 sequence (P07339 65-162 limits assumed): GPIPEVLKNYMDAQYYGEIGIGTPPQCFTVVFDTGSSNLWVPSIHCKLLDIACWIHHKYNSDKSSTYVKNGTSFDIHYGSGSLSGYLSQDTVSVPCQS
T1 sequence (P07339 169-412 limits assumed): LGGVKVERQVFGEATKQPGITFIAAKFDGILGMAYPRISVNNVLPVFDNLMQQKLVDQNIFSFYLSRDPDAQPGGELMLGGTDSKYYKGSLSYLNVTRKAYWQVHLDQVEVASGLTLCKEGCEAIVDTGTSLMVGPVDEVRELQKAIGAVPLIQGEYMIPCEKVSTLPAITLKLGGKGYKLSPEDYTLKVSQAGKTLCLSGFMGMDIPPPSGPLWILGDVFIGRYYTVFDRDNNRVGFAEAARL

COc1cccc2[nH]c(C(=O)N[C@@H](CC(C)C)C(=O)N[C@@H](C[C@@H]3CCNC3=O)C(=O)CO)cc12 [PF-00835231]
IC50 (Cathepsin D [1]): > 10 µM
Vdss [2]: 1.2 L/kg
EC50 (rhinovirus B14): > 100 µM
IC50 [3]: > 10 µM
IC50 [4]: > 10 µM
inhibition [5]: 0%
solubility [6]: 6600 µg/mL (≈ 14 mM)
Activity (Human coronavirus 229E [7]): Active
inhibition at 10 µM (Cathepsin B [8]): 93%
inhibition at 10 µM [9]: -31%
EC50 (rhinovirus A16): > 100 µM
CC50 at 96 h [10]: > 40 µM
half-life [11]: 1.78 h
inhibition at 10 µM (Caspase-2 [12]): -20%
EC50 [13]: > 32 µM
clearance [14]: 10.5 mL/min/kg
inhibition at 10 µM (thrombin): -28%
Vdss [15]: 0.6 L/kg
IC50 (Neutrophil elastase): > 10 µM
solubility [16]: 4600 µg/mL (≈ 9.73 mM)
IC50 (Cathepsin B [17]): 1.3 µM
inhibition at 10 µM (chymotrypsin): 8%
IC50 (Prothrombin): > 10 µM
IC50 (Caspase-2 [18]): > 10 µM
IC50 [19]: 0.004 µM
t1/2 [20]: 1 min
AUC [21]: 3800 ng·h/mL
CC50 [22]: > 1260 µM
half-life [23]: 1.3 h
inhibition at 10 µM (pepsin): -2%
Vd [24]: 0.4 L/kg
EC50 (Hepatitis C virus): > 320 µM
IC50 [25]: 0.004 µM
EC50 (Human betaherpesvirus 5): > 100 µM
IC50 [26]: 0.00027 µM
IC50 [27]: > 10 µM
t1/2 [28]: 1.6 min
IC50 [29]: > 10 µM
CC50 [30]: > 100 µM
CC50 at 66 h [31]: 452 µM
EC50 (SARS-CoV): 1.1 µM
EC50 (Human coronavirus 229E [32]): 0.009 µM
AUC [33]: 3800 ng·h/mL
inhibition (Hepacivirus hominis): 16%
solubility [34]: 4600 µg/mL (≈ 9.73 mM)
permeability [35]: Impermeable
IC50 [36]: 1.7 µM
inhibition at 10 µM (Cathepsin D [37]): 3%
CC50 at 168 h [38]: > 32 µM
AUC [39]: 1200 ng·h/mL
CC50 [40]: > 320 µM
